For data set [1], the system named is PBMC. Description: Immunomodulatory activity in human PBMC assessed as induction of IL12 at 100 ug/ml after 24 hrs. The data set is classed as functional, cell-based. A digest of the protocol:
(§1)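 Human PBMCs plated at 5 × 10^6 cells/mL; compounds dissolved in PBS added at various concentrations, 37 °C for 24 h. Supernatant cytokines/chemokines quantified with human Luminex multiplex kit.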

The nature of data set [2]: Metabolic stability in human serum assessed as full length product remaining after 10 mins by HPLC. Format: ADME, cell-free. As to conditions: read-out: Stability. A digest of the protocol:
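About 0.5 A260 units compound in 1% human serum in PBS, 37 °C; aliquot taken at 10 min, analysed by anion-exchange HPLC for percent intact full-length product.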

For data set [3], the system named is PBMC. The data set is described as follows: Immunomodulatory activity in human PBMC assessed as induction of IFN-alpha at 100 ug/ml after 24 hrs.
For data set [4], the target named is T1, Toll-like receptor 9 (Mus musculus) (UniProt Q9EQU3).
T1 sequence (whole entry): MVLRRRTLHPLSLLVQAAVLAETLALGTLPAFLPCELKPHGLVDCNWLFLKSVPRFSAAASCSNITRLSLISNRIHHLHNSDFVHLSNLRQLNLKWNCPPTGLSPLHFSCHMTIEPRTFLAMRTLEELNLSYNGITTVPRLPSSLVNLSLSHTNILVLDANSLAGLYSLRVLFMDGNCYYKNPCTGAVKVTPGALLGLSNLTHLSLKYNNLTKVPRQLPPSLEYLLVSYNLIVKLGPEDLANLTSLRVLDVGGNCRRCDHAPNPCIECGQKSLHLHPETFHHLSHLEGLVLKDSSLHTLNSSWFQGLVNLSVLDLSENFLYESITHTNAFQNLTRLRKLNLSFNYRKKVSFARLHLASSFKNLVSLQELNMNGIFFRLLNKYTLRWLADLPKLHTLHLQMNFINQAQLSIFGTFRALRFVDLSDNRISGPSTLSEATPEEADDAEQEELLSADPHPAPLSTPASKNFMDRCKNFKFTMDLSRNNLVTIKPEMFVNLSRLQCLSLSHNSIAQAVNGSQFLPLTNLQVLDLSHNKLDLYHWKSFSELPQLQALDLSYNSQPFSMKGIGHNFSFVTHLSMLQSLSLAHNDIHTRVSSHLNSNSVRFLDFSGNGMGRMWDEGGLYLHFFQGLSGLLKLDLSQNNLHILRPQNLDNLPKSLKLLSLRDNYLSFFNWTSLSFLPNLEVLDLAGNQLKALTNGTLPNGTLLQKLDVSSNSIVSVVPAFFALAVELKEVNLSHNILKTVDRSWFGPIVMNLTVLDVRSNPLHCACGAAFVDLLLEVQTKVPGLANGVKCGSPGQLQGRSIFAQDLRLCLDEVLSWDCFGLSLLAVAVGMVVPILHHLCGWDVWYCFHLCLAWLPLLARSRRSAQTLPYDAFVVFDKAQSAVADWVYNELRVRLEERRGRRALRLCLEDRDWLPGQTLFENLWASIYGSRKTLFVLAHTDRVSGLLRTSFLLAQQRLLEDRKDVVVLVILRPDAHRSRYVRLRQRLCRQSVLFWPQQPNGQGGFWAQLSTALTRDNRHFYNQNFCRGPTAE
Description: Activation of mouse TLR9 expressed in HEK293 assessed as induction of NF-kappaB activity reporter gene assay. Format: cell-based.

The test system of data set [5] is PBMC. The data set is described as follows: Immunomodulatory activity in human PBMC assessed as induction of TNFalpha at 100 ug/ml after 24 hrs. Format: functional, cell-based. A digest of the protocol:
as §1

The target of data set [6] is Toll-like receptor 3 (Homo sapiens) (UniProt O15455). The data set is described as follows: Activation of human TLR3 expressed in HEK293 assessed as induction of NF-kappaB activity reporter gene assay. Format: cell-based.
Sequence of Toll-like receptor 3 (Homo sapiens) (O15455 whole entry): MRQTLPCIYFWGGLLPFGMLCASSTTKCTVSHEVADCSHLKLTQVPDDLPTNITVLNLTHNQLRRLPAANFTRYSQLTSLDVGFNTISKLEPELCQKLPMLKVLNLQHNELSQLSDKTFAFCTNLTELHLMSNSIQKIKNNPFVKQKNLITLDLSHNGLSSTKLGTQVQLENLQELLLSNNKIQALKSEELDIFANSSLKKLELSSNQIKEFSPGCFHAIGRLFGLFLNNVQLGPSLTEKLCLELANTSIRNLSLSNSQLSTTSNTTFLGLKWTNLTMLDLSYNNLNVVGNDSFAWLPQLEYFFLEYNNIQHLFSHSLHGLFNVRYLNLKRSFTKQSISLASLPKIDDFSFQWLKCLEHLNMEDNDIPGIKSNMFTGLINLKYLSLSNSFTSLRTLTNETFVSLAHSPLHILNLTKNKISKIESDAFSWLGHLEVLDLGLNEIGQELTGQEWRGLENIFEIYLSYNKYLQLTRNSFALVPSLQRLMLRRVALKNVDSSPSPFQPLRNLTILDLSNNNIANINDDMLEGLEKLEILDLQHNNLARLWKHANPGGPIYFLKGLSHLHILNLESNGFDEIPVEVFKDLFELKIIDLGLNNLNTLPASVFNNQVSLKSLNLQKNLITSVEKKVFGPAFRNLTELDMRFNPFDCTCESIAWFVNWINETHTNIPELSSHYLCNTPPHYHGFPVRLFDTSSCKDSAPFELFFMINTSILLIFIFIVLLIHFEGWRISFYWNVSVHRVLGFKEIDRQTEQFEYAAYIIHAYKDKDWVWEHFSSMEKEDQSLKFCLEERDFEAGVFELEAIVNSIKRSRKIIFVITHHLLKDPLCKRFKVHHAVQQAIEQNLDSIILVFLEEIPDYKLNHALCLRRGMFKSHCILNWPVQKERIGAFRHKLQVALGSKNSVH
The target in data set [7] is T2, Toll-like receptor 8 (Homo sapiens) (UniProt Q9NR97).
T2 sequence (whole entry): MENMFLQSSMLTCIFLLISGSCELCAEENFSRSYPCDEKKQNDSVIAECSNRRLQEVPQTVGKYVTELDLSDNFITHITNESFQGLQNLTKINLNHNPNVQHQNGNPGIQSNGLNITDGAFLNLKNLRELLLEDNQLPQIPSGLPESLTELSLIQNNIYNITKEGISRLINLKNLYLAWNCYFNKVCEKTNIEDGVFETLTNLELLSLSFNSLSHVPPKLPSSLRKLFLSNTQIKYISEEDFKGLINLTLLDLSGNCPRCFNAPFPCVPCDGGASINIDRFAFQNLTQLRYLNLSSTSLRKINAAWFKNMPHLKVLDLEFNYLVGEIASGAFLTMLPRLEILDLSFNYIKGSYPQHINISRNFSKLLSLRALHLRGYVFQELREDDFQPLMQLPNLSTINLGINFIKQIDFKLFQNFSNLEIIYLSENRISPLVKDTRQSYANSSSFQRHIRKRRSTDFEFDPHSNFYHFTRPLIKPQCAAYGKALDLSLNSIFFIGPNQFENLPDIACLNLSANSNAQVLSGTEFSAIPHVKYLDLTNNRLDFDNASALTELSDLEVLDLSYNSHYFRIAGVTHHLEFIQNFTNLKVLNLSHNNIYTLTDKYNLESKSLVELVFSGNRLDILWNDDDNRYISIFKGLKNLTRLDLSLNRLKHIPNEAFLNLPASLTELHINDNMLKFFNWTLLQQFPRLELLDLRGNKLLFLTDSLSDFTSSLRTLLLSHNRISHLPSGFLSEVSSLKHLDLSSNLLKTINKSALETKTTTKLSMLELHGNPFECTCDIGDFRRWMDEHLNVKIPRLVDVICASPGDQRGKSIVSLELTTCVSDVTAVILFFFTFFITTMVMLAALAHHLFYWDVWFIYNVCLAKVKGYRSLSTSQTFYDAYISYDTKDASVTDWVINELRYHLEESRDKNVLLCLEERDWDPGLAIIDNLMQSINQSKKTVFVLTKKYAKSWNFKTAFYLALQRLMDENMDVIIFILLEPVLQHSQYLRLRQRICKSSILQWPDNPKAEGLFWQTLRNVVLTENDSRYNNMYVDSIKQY
Description: Activation of human TLR8 expressed in HEK293XL assessed as fold induction of NF-kappaB activity at 50 ug/ml after 18 hrs by reporter gene assay relative to control. A digest of the protocol: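 HEK293 cells stably expressing human TLR7 or TLR8, transiently transfected with SEAP reporter plasmid; medium replaced, SIMRA compounds added, 18 h incubation. Supernatant SEAP measured by QuantiBlue; expressed as fold increase in NF-κB activity over PBS control. Tabulated data at 50 μg/mL, representative of three independent experiments.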

Data set [8] deals with Splenocyte. The data set is described as follows: Immunomodulatory activity in C57BL/6 mouse splenocytes bearing TLR7 receptor assessed as IL6 release at 100 ug/ml after 24 hrs by ELISA. The data set is classed as functional, cell-based. A digest of the protocol: (§2)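 C57BL/6 splenocytes in RPMI 1640 with 10% FBS, penicillin/streptomycin, 2 mM L-glutamine, plated at 5 × 10^6 cells/mL; compounds in PBS added, 37 °C for 24 h. Supernatant IL-12 and IL-6 by ELISA; representative of three independent experiments.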

Data set [9] deals with Splenocyte. The data set is described as follows: Immunomodulatory activity in C57BL/6 mouse splenocytes bearing TLR7 receptor assessed as IL12 release at 100 ug/ml after 24 hrs by ELISA. The data set is classed as functional, cell-based. A digest of the protocol: as §2

This note sets out measurements from ChEMBL document CHEMBL1154352, “Toll-like receptor 7 selective synthetic oligoribonucleotide agonists: synthesis and structure-activity relationship studies” (J Med Chem, 2009).

Activity calls are given as the source filed them. The rule behind the calls is not given here.

Take `Nc1ccn([C@@H]2O[C@H](COP(=O)(S)O[C@H]3[C@@H](O)[C@H](n4cnc5c(=O)[nH]c(N)nc54)O[C@@H]3COP(=O)(S)O[C@H]3[C@@H](O)[C@H](n4ccc(=O)[nH]c4=O)O[C@@H]3COP(=O)(S)OCCCO)[C@@H](OP(=O)(S)OC[C@H]3O[C@@H](n4ccc(=O)[nH]c4=O)[C@H](O)[C@@H]3OP(=O)(S)OC[C@H]3O[C@@H](n4cnc5c(=O)[nH]c(N)nc54)[C@H](O)[C@@H]3OP(=O)(S)OC[C@H]3O[C@@H](n4ccc(N)nc4=O)[C@H](O)[C@@H]3OP(=O)(S)OC[C@H]3O[C@@H](n4ccc(=O)[nH]c4=O)[C@H](O)[C@@H]3OP(=O)(S)OC[C@H]3O[C@@H](n4ccc(=O)[nH]c4=O)[C@H](O)[C@@H]3OP(=O)(S)OC[C@H]3O[C@@H](n4cnc5c(=O)[nH]c(N)nc54)[C@H](O)[C@@H]3OP(=O)(S)OC[C@H]3O[C@@H](n4ccc(=O)[nH]c4=O)[C@H](O)[C@@H]3OP(=O)(S)OC[C@H]3O[C@@H](n4cnc5c(=O)[nH]c(N)nc54)[C@H](O)[C@@H]3OP(=O)(S)OCC(O)COP(=O)(S)O[C@H]3[C@@H](O)[C@H](n4cnc5c(=O)[nH]c(N)nc54)O[C@@H]3COP(=O)(S)O[C@H]3[C@@H](O)[C@H](n4ccc(=O)[nH]c4=O)O[C@@H]3COP(=O)(S)O[C@H]3[C@@H](O)[C@H](n4cnc5c(=O)[nH]c(N)nc54)O[C@@H]3COP(=O)(S)O[C@H]3[C@@H](O)[C@H](n4ccc(=O)[nH]c4=O)O[C@@H]3COP(=O)(S)O[C@H]3[C@@H](O)[C@H](n4ccc(=O)[nH]c4=O)O[C@@H]3COP(=O)(S)O[C@H]3[C@@H](O)[C@H](n4ccc(N)nc4=O)O[C@@H]3COP(=O)(S)O[C@H]3[C@@H](O)[C@H](n4cnc5c(=O)[nH]c(N)nc54)O[C@@H]3COP(=O)(S)O[C@H]3[C@@H](O)[C@H](n4ccc(=O)[nH]c4=O)O[C@@H]3COP(=O)(S)O[C@H]3[C@@H](O)[C@H](n4ccc(N)nc4=O)O[C@@H]3COP(=O)(S)O[C@H]3[C@@H](O)[C@H](n4cnc5c(=O)[nH]c(N)nc54)O[C@@H]3COP(=O)(S)O[C@H]3[C@@H](O)[C@H](n4ccc(=O)[nH]c4=O)O[C@@H]3COP(=O)(S)OCCCO)[C@H]2O)c(=O)n1` (stereo partly drawn): the figures for the Activity with PBMC [1] and in the data set on PBMC [5] were 715 pg/mL and 260 pg/mL, respectively. Also, in data set [2], the remaining at 10 min is 78%. Besides, the IFN-alpha in the data set with PBMC [3] worked out at 81.6 pg/mL. In addition, the outcome in data set [4] and in data set [6] was inactive. In [7], the fold change (FC) amounted to 9.2.

Regarding `Nc1ccn([C@@H]2O[C@H](COP(=O)(S)O[C@H]3[C@@H](O)[C@H](n4ccc(N)nc4=O)O[C@@H]3COP(=O)(S)O[C@H]3[C@@H](O)[C@H](n4cnc5c(N)ncnc54)O[C@@H]3COP(=O)(S)O[C@H]3[C@@H](O)[C@H](n4ccc5c(=O)[nH]c(N)nc54)O[C@@H]3COP(=O)(S)O[C@H]3[C@@H](O)[C@H](n4ccc(=O)[nH]c4=O)O[C@@H]3COP(=O)(S)O[C@H]3[C@@H](O)[C@H](n4ccc(=O)[nH]c4=O)O[C@@H]3COP(=O)(S)O[C@H]3[C@@H](O)[C@H](n4ccc(N)nc4=O)O[C@@H]3COP(=O)(S)O[C@H]3[C@@H](O)[C@H](n4cnc5c(N)ncnc54)O[C@@H]3CO)[C@@H](OP(=O)(S)OC[C@H]3O[C@@H](n4ccc(=O)[nH]c4=O)[C@H](O)[C@@H]3OP(=O)(S)OC[C@H]3O[C@@H](n4ccc(=O)[nH]c4=O)[C@H](O)[C@@H]3OP(=O)(S)OC[C@H]3O[C@@H](n4ccc(=O)[nH]c4=O)[C@H](O)[C@@H]3OP(=O)(S)OCC(O)COP(=O)(S)O[C@H]3[C@@H](O)[C@H](n4ccc(=O)[nH]c4=O)O[C@@H]3COP(=O)(S)O[C@H]3[C@@H](O)[C@H](n4ccc(=O)[nH]c4=O)O[C@@H]3COP(=O)(S)O[C@H]3[C@@H](O)[C@H](n4ccc(=O)[nH]c4=O)O[C@@H]3COP(=O)(S)O[C@H]3[C@@H](O)[C@H](n4ccc(N)nc4=O)O[C@@H]3COP(=O)(S)O[C@H]3[C@@H](O)[C@H](n4ccc(N)nc4=O)O[C@@H]3COP(=O)(S)O[C@H]3[C@@H](O)[C@H](n4cnc5c(N)ncnc54)O[C@@H]3COP(=O)(S)O[C@H]3[C@@H](O)[C@H](n4ccc5c(=O)[nH]c(N)nc54)O[C@@H]3COP(=O)(S)O[C@H]3[C@@H](O)[C@H](n4ccc(=O)[nH]c4=O)O[C@@H]3COP(=O)(S)O[C@H]3[C@@H](O)[C@H](n4ccc(=O)[nH]c4=O)O[C@@H]3COP(=O)(S)O[C@H]3[C@@H](O)[C@H](n4ccc(N)nc4=O)O[C@@H]3COP(=O)(S)O[C@H]3[C@@H](O)[C@H](n4cnc5c(N)ncnc54)O[C@@H]3CO)[C@H]2O)c(=O)n1` (stereo partly drawn), the result in the data set with Splenocyte [8] and with Splenocyte [9] was Active. In addition, the remaining at 10 min in data set [2] was found to be 72%. For the same compound, the outcome in data set [4] and in data set [6] was inactive. In addition, the fold change (FC) in data set [7] turned out to be 1.8.
